Source: PMC5944575 (Clinical and Translational Science, 2018)
≈ marks a conversion by molar mass, not a printed value.

Tests used:
[1] = Clinical safety and tolerability in healthy subjects; type: in vivo, human; conditions: for subjects reporting headache: active drug
Summary of the method: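 Healthy men aged 18–50 (BMI 18–30 kg/m², 50–100 kg), randomized, single-blind, placebo-controlled. SAD: single oral suspension doses of 25–1,200 mg, with sentinel pairs reviewed to 24 h. MAD: 60–600 mg once daily for 10 days. Vital signs, ECG, telemetry, clinical laboratory tests and adverse events were recorded before and after dosing and at follow-up 7–10 days post final dose.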

[2] = tested on: LTB4 production in human whole blood; test: LTB4 production in human whole blood in vitro; type: cell-based; conditions: read-out: IC50, inhibition of LTB4 production
[3] = Human intestinal Ussing chamber metabolism; type: in vitro ADME; conditions: data not shown
[4] = Pharmacokinetics, single ascending dose; type: in vivo, human; conditions: for AUC / CL/F / CLR / t½ / Cmax: geometric mean (%CV); for Tmax: median (range)
Summary of the method: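 Fasted (10 h overnight) healthy men received single oral doses of amorphous suspension, n = 6 per dose. K₂EDTA plasma and pooled urine were assayed by LC-MS/MS with a ¹³C₆-labelled internal standard (validated 1–1,000 nmol/L plasma, 20–20,000 nmol/L urine). Noncompartmental analysis used log-linear trapezoidal AUC extrapolated to infinity; CL/F = dose/AUC; CLR = amount excreted unchanged/AUC.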

[5] = tested on: ex vivo calcium ionophore stimulated LTB4 production in whole blood; parameters: species or system human
Summary of the method: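 Lithium-heparin blood was drawn from dosed subjects 24 h before and just before dosing, then at set times after (SAD to 48 h; MAD daily predose and after last dose). Blood aliquots were stimulated in duplicate with 30 μM calcium ionophore A23187 or DMSO at 37°C, 100 rpm, for 30 min, then stopped on ice with EGTA. LTB₄ in plasma was measured by supported liquid extraction LC-MS/MS, against a baseline of the mean day 1/predose value.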

[6] = Human plasma protein binding; type: in vitro ADME
[7] = Solubility of amorphous and crystalline form; type: physicochemical; conditions: amorphous
[8] = Pharmacokinetics, multiple ascending dose; type: in vivo, human
Summary of the method: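 Amorphous oral suspension was given once daily for 10 days to fasted healthy men (n = 6 per dose), with intensive sampling on days 1 and 10. K₂EDTA plasma and urine were measured by LC-MS/MS with a ¹³C₆-labelled internal standard (validated 1–1,000 nmol/L plasma, 20–20,000 nmol/L urine). Noncompartmental analysis on actual times; CL/F = dose/AUC; CLR = amount excreted unchanged/AUC.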

Caco‐2 = test: Caco-2 permeability and efflux; type: in vitro ADME
logD = type: physicochemical; conditions: pH 7.4
[9] = tested on: cytochrome P450 (CYP)3A4 and CYP3A5; test: In vitro metabolism studies; type: in vitro ADME
5‐LO [10] = conditions: cited from earlier work
5‐LO [11] = conditions: at‐risk patients with CAD ref 15; cited from earlier work
[12] = 60 mg OD, day 10, geometric mean (%CV)
[13] = 180 mg OD, day 1, geometric mean (%CV)
[14] = 180 mg OD, day 10, geometric mean (%CV)
[15] = 360 mg OD, day 1, geometric mean (%CV)
[16] = 360 mg OD, day 10, geometric mean (%CV)
[17] = 600 mg OD, day 1, geometric mean (%CV)
[18] = 600 mg OD, day 10, geometric mean (%CV)

Cc1cc(-c2ccc(C(=O)[C@@H]3CCCC[C@H]3C(=O)Nc3cnn4c3C(=O)NCC4)cc2)n[nH]1 [AZD5718]
subjects experiencing an AE on active drug ([1]; MAD study): 10 subjects
subjects reporting headache ([1]; MAD study): five
serious adverse events ([1]; SAD 25–1,200 mg and MAD 60–600 mg): no serious adverse events
safety and tolerability findings ([1]; SAD and MAD, healthy subjects): No clinically relevant safety and tolerability findings
subjects experiencing an AE on active drug ([1]; SAD study): 17 subjects
subjects reporting headache ([1]; SAD study): three
maximal tolerated dose ([1]; up to 1,200 mg single, 600 mg OD for 10 days): not established
IC50 [2]: 39 nM
metabolism kinetics [3]: saturable metabolism
AUC ([4]; 25 mg single dose): 376.3 (38.1) nmol*h/L
CL/F ([4]; 25 mg single dose): 148.8 (38.1) L/h
CLR ([4]; 25 mg single dose): 0.68 (39.4) L/h
t½ ([4]; 25 mg single dose): 10.3 (51.0) h
Tmax ([4]; 25 mg single dose): 3.0 (1.0–6.0) h
AUC ([4]; 50 mg single dose): 727.0 (15.4) nmol*h/L
CL/F ([4]; 50 mg single dose): 153.9 (15.4) L/h
CLR ([4]; 50 mg single dose): 0.62 (14.7) L/h
Cmax ([4]; 50 mg single dose): 81.6 nM
t½ ([4]; 50 mg single dose): 12.5 (33.3) h
Tmax ([4]; 50 mg single dose): 1.0 (1.0–3.0) h
AUC ([4]; 100 mg single dose): 1,441 (45.3) nmol*h/L
CL/F ([4]; 100 mg single dose): 155.6 (45.3) L/h
CLR ([4]; 100 mg single dose): 0.66 (41.0) L/h
Cmax ([4]; 100 mg single dose): 170 nM
t½ ([4]; 100 mg single dose): 12.7 (35.7) h
Tmax ([4]; 100 mg single dose): 1.0 (0.5–3.0) h
AUC ([4]; 300 mg single dose): 8,462 (20.1) nmol*h/L
CL/F ([4]; 300 mg single dose): 79.4 (20.1) L/h
CLR ([4]; 300 mg single dose): 0.67 (23.7) L/h
Cmax ([4]; 300 mg single dose): 2360 nM
t½ ([4]; 300 mg single dose): 13.7 (43.9) h
Tmax ([4]; 300 mg single dose): 1.0 (0.5–1.0) h
AUC ([4]; 600 mg single dose): 18,810 (42.1) nmol*h/L
CL/F ([4]; 600 mg single dose): 71.5 (42.1) L/h
CLR ([4]; 600 mg single dose): 0.70 (15.4) L/h
Cmax ([4]; 600 mg single dose): 5050 nM
t½ ([4]; 600 mg single dose): 11.4 (18.0) h
Tmax ([4]; 600 mg single dose): 1.0 (1.0–2.0) h
AUC ([4]; 1,200 mg single dose): 35,840 (33.8) nmol*h/L
CL/F ([4]; 1,200 mg single dose): 75.0 (33.8) L/h
CLR ([4]; 1,200 mg single dose): 0.62 (12.1) L/h
Cmax ([4]; 1,200 mg single dose): 6880 nM
t½ ([4]; 1,200 mg single dose): 10.3 (19.0) h
Tmax ([4]; 1,200 mg single dose): 1.5 (1.0–2.0) h
relative bioavailability of the crystalline formulation compared with the amorphous formulation ([4]; SAD, oral suspensions, results not presented): much lower
mean terminal half‐life ([4]; after single dose administration and at steady state, all doses): 10 to 12 h
dose‐linearity of exposure ([4]; single and multiple administration, except Ctrough in the MAD): more than dose proportional increase in exposure
median Tmax ([4]; single and multiple dose, amorphous suspension, fasted): ~1 h
renal clearance as share of total oral clearance ([4]; unchanged drug in urine): ~1%
LTB4 production inhibition throughout the day ([5]; MAD, 180, 360, and 600 mg doses, last day of repeated dosing): > 80%
mean LTB4 inhibition throughout the whole day ([5]; SAD, single doses of 300–1,200 mg): > 80%
fold lower IC50 for ex vivo stimulated LTB4 inhibition ([5]; compared with both AM103 and VIA2291): ~100 fold
human plasma protein binding [6]: 95.7%
solubility [7]: 20 µM (≈ 8.93 µg/mL)
AUCτ ([8]; 60 mg OD, day 1, geometric mean (%CV)): 1,018 (22.4) nmol*h/L
Tmax ([8]; 60 mg OD, day 1, median (range)): 0.8 (0.5–2.0) h
Cmax ([8]; 60 mg OD, day 1, oral amorphous suspension, N = 6, geometric mean (%CV)): 167 nM
AUCτ [8, 12]: 1,386 (27.4) nmol*h/L
CL/F [8, 12]: 96.9 (27.4) L/h
CLR [8, 12]: 0.64 (16.0) L/h
Cmax [8, 12]: 220 nM
t½ [8, 12]: 11.6 (6.7) h
Tmax ([8]; 60 mg OD, day 10, median (range)): 0.5 (0.5–1.0) h
AUCτ [8, 13]: 3,732 (41.2) nmol*h/L
Cmax [8, 13]: 847 nM
Tmax ([8]; 180 mg OD, day 1, median (range)): 1.0 (1.0–1.0) h
AUCτ [8, 14]: 5,128 (46.9) nmol*h/L
CL/F [8, 14]: 78.6 (46.9) L/h
CLR [8, 14]: 0.75 (16.0) L/h
Cmax [8, 14]: 1240 nM
t½ [8, 14]: 11.2 (13.0) h
Tmax ([8]; 180 mg OD, day 10, median (range)): 1.0 (1.0–1.0) h
AUCτ [8, 15]: 10,350 (28.8) nmol*h/L
Cmax [8, 15]: 2560 nM
Tmax ([8]; 360 mg OD, day 1, median (range)): 1.0 (1.0–2.0) h
AUCτ [8, 16]: 12,760 (31.0) nmol*h/L
CL/F [8, 16]: 63.1 (31.0) L/h
CLR [8, 16]: 0.99 (5.2) L/h
Cmax [8, 16]: 3210 nM
t½ [8, 16]: 9.1 (10.7) h
Tmax ([8]; 360 mg OD, day 10, median (range)): 1.0 (1.0–1.0) h
AUCτ [8, 17]: 16,290 (48.6) nmol*h/L
Cmax [8, 17]: 4930 nM
Tmax ([8]; 600 mg OD, day 1, median (range)): 1.0 (1.0–1.0) h
AUCτ [8, 18]: 23,170 (47.4) nmol*h/L
CL/F [8, 18]: 58.0 (47.4) L/h
CLR [8, 18]: 0.72 (23.3) L/h
Cmax [8, 18]: 5690 nM
t½ [8, 18]: 9.9 (29.2) h
Tmax ([8]; 600 mg OD, day 10, median (range)): 1.5 (1.0–3.0) h
accumulation on repeated dosing ([8]; Ctrough, once daily dosing): small accumulation
time to steady state ([8]; repeated once daily dosing, Ctrough, visual inspection): ~3 days
Papp (Caco‐2): 24 10^−6 cm/s
efflux ratio (Caco‐2): 7.4
logD (logD): 2.9
CYP‐isoforms involved in the metabolism [9]: (CYP)3A4 and CYP3A5

C[C@H](C#Cc1ccc(Cc2ccc(F)cc2)s1)N(O)C(N)=O [VIA‐2291, Atreleuton]
ex vivo stimulated LTB4 production (5‐LO [10]; patients with ACS ref 13): reduced
noncalcified plaque volume (5‐LO [10]; patients with ACS ref 13): reduced
left ventricular ejection fraction (5‐LO [10]; patients with ACS, dose dependent ref 13, 14): improved

CC(c1cc2ccccc2s1)N(O)C(N)=O (centres unmarked) [zileuton]
flow‐mediated dilation in the brachial artery (5‐LO [11]): improved
leukotriene production in blood (5‐LO [11]): inhibited
